Measurements published in ChEMBL document CHEMBL1275331, “Discovery of a novel 5-HT(3) antagonist/5-HT(1A) agonist 3-amino-5,6,7,8-tetrahydro-2-{4-[4-(quinolin-2-yl)piperazin-1-yl]butyl}quinazolin-4(3H)-one (TZB-30878) as an orally bioavailable agent for irritable bowel syndrome” (J Med Chem, 2010).
The source made the active and inactive calls. The rule behind the calls is not given here.

Tests used:
[1] = Ratio of drug level in brain to blood in Sprague-Dawley rat at 3 mg/kg, po after 8 hrs; type: ADME, organism-based; design: dose 3 mg/kg, route oral
Procedure, shortened: (§1)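 Rats dosed 3 mg/kg orally; total compound levels measured in brain and blood at 2, 4 and 8 h, brain/blood ratio derived. Mean ± SD of three rats.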

[2] = target: T1, 5-hydroxytryptamine receptor 1A (Homo sapiens) (UniProt P08908); experiment: Agonist activity at human cloned 5HT1A receptor expressed in CHO cells assessed as stimulation of [35S]GTPgammaS binding at 900 uL after 30 mins by liquid scintillation counting; type: functional, cell-based
T1 sequence (whole entry): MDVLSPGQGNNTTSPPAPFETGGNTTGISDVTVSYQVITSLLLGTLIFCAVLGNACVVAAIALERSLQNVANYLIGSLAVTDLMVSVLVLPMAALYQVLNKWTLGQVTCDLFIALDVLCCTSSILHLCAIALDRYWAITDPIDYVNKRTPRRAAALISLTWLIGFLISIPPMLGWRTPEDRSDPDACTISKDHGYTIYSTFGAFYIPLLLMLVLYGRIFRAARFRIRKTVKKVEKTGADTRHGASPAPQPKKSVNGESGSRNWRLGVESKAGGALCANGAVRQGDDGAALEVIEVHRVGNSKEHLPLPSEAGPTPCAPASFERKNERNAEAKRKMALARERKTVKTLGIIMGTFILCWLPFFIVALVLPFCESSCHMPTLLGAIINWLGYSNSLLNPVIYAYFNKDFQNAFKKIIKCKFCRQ
Procedure, shortened: (§2)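 Membranes from CHO cells expressing human 5-HT1A were diluted in 20 mM HEPES/3 mM MgCl2/120 mM NaCl, pH 7.4. They were preincubated with 20 μM GDP and test drug for 20 min at 30 °C, then held on ice for 15 min. [35S]GTPγS (100 pM) was added for 30 min at 30 °C. Samples were filtered, washed with cold HEPES/MgCl2 buffer, and bound radioactivity counted; EC50 and Emax reported.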

Rattus norvegicus [3] = experiment: Induction of 5HT1A receptor-mediated behavioral activity in rat assessed as appearance of flat body posture at 10 mg/kg, iv after 30 mins; type: functional, organism-based; design: dose 10 mg/kg
Procedure, shortened: (§3)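 Rats were conditioned to test procedures over 2 weeks and acclimated to the test cage for 1 h. Vehicle was saline containing diluted HCl. Lower lip retraction and flat body posture were scored on a 0–3 scale at 5, 10, 20 and 30 min after dosing.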

[4] = target: T2, 5-hydroxytryptamine receptor 3A (Homo sapiens, UniProt P46098); experiment: Displacement of [3H]BRL-43694 from human 5HT3 receptor expressed in HEK293 cells by liquid scintillation counting; type: cell-based
T2 sequence (P46098 whole entry): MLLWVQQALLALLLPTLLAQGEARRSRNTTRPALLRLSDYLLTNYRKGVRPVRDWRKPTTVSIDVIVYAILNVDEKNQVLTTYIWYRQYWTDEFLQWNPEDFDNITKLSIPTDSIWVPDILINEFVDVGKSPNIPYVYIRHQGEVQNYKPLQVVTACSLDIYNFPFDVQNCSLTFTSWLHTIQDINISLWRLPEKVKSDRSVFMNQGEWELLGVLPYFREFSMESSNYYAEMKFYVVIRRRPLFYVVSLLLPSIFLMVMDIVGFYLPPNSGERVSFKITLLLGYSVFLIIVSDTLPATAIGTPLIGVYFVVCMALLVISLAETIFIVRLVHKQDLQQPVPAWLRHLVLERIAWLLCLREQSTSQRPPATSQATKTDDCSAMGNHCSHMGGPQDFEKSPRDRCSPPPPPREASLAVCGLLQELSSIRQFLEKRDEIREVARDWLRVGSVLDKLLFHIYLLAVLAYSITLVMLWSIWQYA
Procedure, shortened: (§4)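 HEK-293 membranes expressing human 5-HT3 were incubated with 0.5 nmol/L [3H]BRL-43694 (final) for 60 min at 25 °C. Buffer: 50 mM Tris-HCl, 5 mM MgCl2, 1 mM EDTA, pH 7.5. Compound came from 270 μmol/L DMSO stock, diluted in buffer. Filtration was through GF/B presoaked in 0.5% polyethyleneimine, with two cold Tris washes. Run in duplicate or triplicate; percent inhibition calculated.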

Rattus norvegicus [5] = experiment: Induction of 5HT1A receptor-mediated lower lip retraction behavior in rat at 10 mg/kg, iv after 30 mins; type: functional, organism-based; design: dose 10 mg/kg; procedure, shortened: as §3
[6] = Drug level in Sprague-Dawley rat brain at 3 mg/kg, po after 4 hrs by HPLC analysis; type: ADME, organism-based; design: dose 3 mg/kg, route oral; conditions: read-out: Drug uptake
Procedure, shortened: (§5)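 Total compound concentration was measured in brain and blood at 2, 4 and 8 h after a single oral 3 mg/kg dose. Brain/blood ratio was also derived. Values are mean ± SD of three rats.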

[7] = Drug level in Sprague-Dawley rat blood at 3 mg/kg, po after 8 hrs by HPLC analysis; type: ADME, organism-based; design: dose 3 mg/kg, route oral; conditions: whole blood, read-out: Drug uptake; procedure, shortened: as §5
[8] = Drug level in Sprague-Dawley rat blood at 3 mg/kg, po after 2 hrs by HPLC analysis; type: ADME, organism-based; design: dose 3 mg/kg, route oral; conditions: whole blood, read-out: Drug uptake; procedure, shortened: as §5
Rattus norvegicus [9] = experiment: Effect on 5HT1A receptor-mediated hypothermic effect in rat assessed as change in rectal temperature at 10 mg/kg, iv after 30 mins; type: functional, organism-based; design: dose 10 mg/kg
Procedure, shortened: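 Rats were conditioned over 2 weeks and acclimated to the cage for 1 h before dosing (vehicle: saline with diluted HCl). Rectal temperature was recorded with a thermistor probe inserted 3 cm, before and 30 min after administration. The change in temperature was reported.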

[10] = Ratio of drug level in brain to blood in Sprague-Dawley rat at 3 mg/kg, po after 2 hrs; type: ADME, organism-based; design: dose 3 mg/kg, route oral; procedure, shortened: as §1
[11] = target: T3, 5-hydroxytryptamine receptor 1A (Homo sapiens, UniProt P08908); experiment: Agonist activity at human cloned 5HT1A receptor expressed in CHO cells assessed as stimulation of [35S]GTPgammaS binding after 30 mins by liquid scintillation counting; type: functional, cell-based; procedure, shortened: as §2
T3 sequence (P08908 whole entry): T1 sequence (whole entry)

[12] = target: T4, 5-hydroxytryptamine receptor 3A (Cavia porcellus) (UniProt O70212); experiment: Inhibition of 5HT3 receptor-mediated contraction of guinea pig ileum at 1 umol/L after 20 mins relative to control; type: tissue-based
T4 sequence (whole entry): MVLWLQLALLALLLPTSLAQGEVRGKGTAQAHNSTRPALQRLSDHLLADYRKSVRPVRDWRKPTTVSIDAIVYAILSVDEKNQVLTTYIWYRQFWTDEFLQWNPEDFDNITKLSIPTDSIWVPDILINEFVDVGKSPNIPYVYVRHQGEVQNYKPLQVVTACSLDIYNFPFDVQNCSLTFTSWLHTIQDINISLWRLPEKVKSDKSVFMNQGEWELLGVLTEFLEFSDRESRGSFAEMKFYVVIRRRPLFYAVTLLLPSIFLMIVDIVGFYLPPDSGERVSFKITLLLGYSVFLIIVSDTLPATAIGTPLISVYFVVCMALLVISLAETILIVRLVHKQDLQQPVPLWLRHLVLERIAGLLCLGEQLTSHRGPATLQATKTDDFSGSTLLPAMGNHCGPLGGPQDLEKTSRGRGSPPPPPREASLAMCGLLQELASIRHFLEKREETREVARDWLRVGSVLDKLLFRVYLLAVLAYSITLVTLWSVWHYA
Procedure, shortened: (§6)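 Ileum strips in Tyrode solution at 37 °C, gassed 5% CO2/95% O2, isotonic contractions under 1 g load. After at least 3 stable contractions to 10 μM 2-methyl-5-HT, tissue exposed to compound or DMSO vehicle for 20 min, then 10 μM 2-methyl-5-HT re-added; contraction expressed as % inhibition of control.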

[13] = Ratio of drug level in brain to blood in Sprague-Dawley rat at 3 mg/kg, po after 4 hrs; type: ADME, organism-based; design: dose 3 mg/kg, route oral; procedure, shortened: as §1
[14] = target: T4, 5-hydroxytryptamine receptor 3A (Cavia porcellus); experiment: Inhibition of 5HT3 receptor-mediated contraction of guinea pig ileum at 0.1 umol/L after 20 mins relative to control; type: tissue-based; procedure, shortened: as §6
Rattus norvegicus [15] = experiment: […] activity in rat assessed as inhibition of 5HT-induced bradycardia at 10 ug/kg, iv by von Benzold-Jarisch reflex assay; type: functional
[16] = Drug level in Sprague-Dawley rat brain at 3 mg/kg, po after 2 hrs by HPLC analysis; type: ADME, organism-based; design: dose 3 mg/kg, route oral; conditions: read-out: Drug uptake; procedure, shortened: as §5
[17] = Drug level in Sprague-Dawley rat blood at 3 mg/kg, po after 4 hrs by HPLC analysis; type: ADME, organism-based; design: dose 3 mg/kg, route oral; conditions: whole blood, read-out: Drug uptake; procedure, shortened: as §5
[18] = Drug level in Sprague-Dawley rat brain at 3 mg/kg, po after 8 hrs by HPLC analysis; type: ADME, organism-based; design: dose 3 mg/kg, route oral; conditions: read-out: Drug uptake; procedure, shortened: as §5
[19] = target: T3, 5-hydroxytryptamine receptor 1A; experiment: Displacement of [3H]8-OH-DPAT from human 5HT1A receptor expressed in CHO cells by liquid scintillation counting; type: cell-based
Procedure, shortened: (§7)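 CHO-cell membranes with human 5-HT1A were incubated with 0.25 nmol/L [3H]8-OH-DPAT (final) for 60 min at 27 °C. Buffer: 50 mM Tris-HCl, 10 mM MgSO4, 0.5 mM EDTA, 0.1% ascorbic acid, pH 7.4. Compound came from 270 μmol/L DMSO stock, diluted in buffer. Filtration was through GF/C presoaked in 0.3% polyethyleneimine, with two cold Tris washes. Run in duplicate or triplicate; percent inhibition of binding calculated.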

[20] = target: Adrenergic receptor alpha-1 (Rattus norvegicus) (UniProt P15823+P23944+P43140); experiment: Inhibition of rat alpha1 adrenergic receptor at 0.1 uM
[21] = target: 5-hydroxytryptamine receptor 2A (Rattus norvegicus) (UniProt P14842); experiment: Inhibition of rat 5HT2 receptor AT 0.1 uM
[22] = target: T1, 5-hydroxytryptamine receptor 1A (Homo sapiens); experiment: Displacement of [3H]8-OH-DPAT from human 5HT1A receptor expressed in CHO cells at 1000 nM by liquid scintillation counting; type: cell-based; procedure, shortened: as §7
[23] = target: T1, 5-hydroxytryptamine receptor 1A (Homo sapiens); experiment: Displacement of [3H]8-OH-DPAT from human 5HT1A receptor expressed in CHO cells at 100 nM by liquid scintillation counting; type: cell-based; procedure, shortened: as §7
[24] = target: T5, 5-hydroxytryptamine receptor 3A (Homo sapiens) (UniProt P46098); experiment: Displacement of [3H]BRL-43694 from human 5HT3 receptor expressed in HEK293 cells at 1000 nM by liquid scintillation counting; type: cell-based; procedure, shortened: as §4
T5 sequence (whole entry): T2 sequence (P46098 whole entry)

[25] = target: T5, 5-hydroxytryptamine receptor 3A (Homo sapiens); experiment: Displacement of [3H]BRL-43694 from human 5HT3 receptor expressed in HEK293 cells at 100 nM by liquid scintillation counting; type: cell-based; procedure, shortened: as §4

Chain of 5-hydroxytryptamine receptor 2A (Rattus norvegicus) (P14842 whole entry): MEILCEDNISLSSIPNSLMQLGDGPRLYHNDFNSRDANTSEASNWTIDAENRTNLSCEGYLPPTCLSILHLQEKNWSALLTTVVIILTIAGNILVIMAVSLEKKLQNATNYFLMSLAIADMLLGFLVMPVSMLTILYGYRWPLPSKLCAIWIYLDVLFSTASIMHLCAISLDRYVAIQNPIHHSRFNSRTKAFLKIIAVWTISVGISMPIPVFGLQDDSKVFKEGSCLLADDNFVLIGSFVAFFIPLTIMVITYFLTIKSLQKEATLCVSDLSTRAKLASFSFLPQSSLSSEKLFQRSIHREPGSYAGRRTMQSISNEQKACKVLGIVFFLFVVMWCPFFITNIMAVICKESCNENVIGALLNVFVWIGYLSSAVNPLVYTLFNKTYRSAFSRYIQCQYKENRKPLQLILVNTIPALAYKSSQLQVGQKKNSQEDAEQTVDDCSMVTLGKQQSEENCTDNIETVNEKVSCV

Row | SMILES | Kp at 8 h [1] | Emax [2] | Activity (Rattus norvegicus [3]) | IC50 [4] | Activity (Rattus norvegicus [5]) | concentration at 4 h [6] | concentration at 8 h [7] | concentration at 2 h [8] | deltaT (Rattus norvegicus [9]) | Kp at 2 h [10] | EC50 [11] | inhibition [12] | Kp at 4 h [13] | inhibition [14] | inhibition in vivo at 0.01 mg/kg (Rattus norvegicus [15]) | concentration at 2 h [16] | concentration at 4 h [17] | concentration at 8 h [18] | IC50 [19] | also measured
1 | CC(=O)N1CCc2c(sc3nc(SCCCN4CCN(c5ccc6ccccc6n5)CC4)n(N)c(=O)c23)C1 | 0.338 | 84.8% | Active | 77.6 nM | Active | 12.9 nM | 8.98 nM | 56 nM | -0.1 °C | 0.332 | 2.5 nM | 97.6% | 0.357 | 79.9% | 77% | 18.7 nM | 36.1 nM | 2.96 nM | 2.5 nM | –
2 | Nn1c(CCCCN2CCN(c3ccc4ccccc4n3)CC2)nc2ccccc2c1=O | 7.65 | 94.7% | Active | 45.7 nM | Active | 367 nM | 28.3 nM | 97.4 nM | -1.9 °C | 7.11 | 30.7 nM | 90.1% | 6.59 | – | 21.9% | 685 nM | 55.5 nM | 204 nM | < 10 nM | inhibition [20]: 63%; inhibition [21]: 78%
3 | Nn1c(SCCCN2CCN(c3ccc4ccccc4n3)CC2)nc2c(c1=O)CCCC2 | 2.53 | 90.3% | – | 63.8 nM | – | 32.2 nM | 5.17 nM | 21.2 nM | – | 2.99 | 182 nM | 95.1% | 3.05 | 80% | – | 63.1 nM | 10.6 nM | 13 nM | 5.6 nM | –
4 | Nn1c(=O)c2c(nc1[C@H]1CC[C@H](N3CCN(c4ccc5ccccc5n4)CC3)CC1)CCCC2 | – | – | – | – | – | – | – | – | – | – | – | – | – | – | – | – | – | – | – | inhibition [22]: 96.3%; inhibition [23]: 76.9%; inhibition [24]: 18.4%; inhibition [25]: 1.4%
